The text below walks through data of ChEMBL document CHEMBL3826951, “Discovery of Benzocycloalkane Derivatives Efficiently Blocking Bacterial Virulence for the Treatment of Methicillin-Resistant S. aureus (MRSA) Infections by Targeting Diapophytoene Desaturase (CrtN)” (J Med Chem, 2016).

The IC50 is the concentration needed to halve the response being measured. The term solubility denotes how much of the substance goes into solution per volume. Low values mean little dissolved substance, high ones much dissolved substance.

≈ marks a conversion by molar mass, not a printed value. Calls of active or inactive are those of the source. No cut-off for these calls is given here.

Series [1] has as its target T1, 4,4'-diapophytoene desaturase (4,4'-diaponeurosporene-forming) (Staphylococcus aureus (strain Newman), UniProt O07855).
T1 sequence (O07855 whole entry): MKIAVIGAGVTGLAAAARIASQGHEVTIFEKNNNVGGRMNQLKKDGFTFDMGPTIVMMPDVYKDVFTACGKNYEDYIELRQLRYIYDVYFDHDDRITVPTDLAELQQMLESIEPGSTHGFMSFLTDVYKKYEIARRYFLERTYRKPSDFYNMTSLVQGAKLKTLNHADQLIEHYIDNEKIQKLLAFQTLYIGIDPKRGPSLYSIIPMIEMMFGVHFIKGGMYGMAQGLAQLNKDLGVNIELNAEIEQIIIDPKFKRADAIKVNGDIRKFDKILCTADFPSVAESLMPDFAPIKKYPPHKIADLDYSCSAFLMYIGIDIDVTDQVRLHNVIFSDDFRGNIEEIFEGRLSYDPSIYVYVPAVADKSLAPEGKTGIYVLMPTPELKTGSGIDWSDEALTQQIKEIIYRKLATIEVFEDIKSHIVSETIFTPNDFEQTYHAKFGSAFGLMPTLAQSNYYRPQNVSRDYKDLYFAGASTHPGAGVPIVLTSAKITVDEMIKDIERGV
In words: Inhibition of diapophytoene desaturase in Staphylococcus aureus Newman assessed as reduction in staphyloxanthin pigment formation after 48 hrs by spectrophotometry. More on the design: species or system Staphylococcus aureus subsp. aureus str. Newman.

The target in series [2] is T1, 4,4'-diapophytoene desaturase (4,4'-diaponeurosporene-forming). In words: Inhibition of 6x-His-tagged Staphylococcus aureus diapophytoene desaturase expressed in Escherichia coli BL21 (DE3) using diapophytoene substrate after overnight incubation.
The nature of series [3]: Aqueous solubility of the compound in water after 24 hrs by HPLC method. Type of series: physicochemical. A digest of the protocol:
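Excess solid stirred in pure water for 24 h, then filtered. Filtrate analysed by HPLC (10 µL injection). Concentration read against a calibration curve of peak area versus concentration, built from methanol solutions at 50–800 µg/mL.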

For the next series, the system named is Trichophyton rubrum. In words: Antifungal activity against naftifine-sensitive Trichophyton rubrum after 7 days by serial dilution method. Type of series: functional. The method in brief:
(§1)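 Broth serial dilution in 96-well plates per NCCLS recommendations. Medium: RPMI 1640 buffered with 0.165 M MOPS. Fungi were ATCC strains or clinical isolates.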

In the next series the test system is Trichophyton verrucosum. Briefly: Antifungal activity against naftifine-sensitive Trichophyton verrucosum after 7 days by serial dilution method. The format is functional. The method in brief: as §1
A further series has as its system Nannizzia gypsea. In words: Antifungal activity against naftifine-sensitive Microsporum gypseum after 7 days by serial dilution method. Type of series: functional. The method in brief:
as §1

Series [4] has as its system Trichophyton mentagrophytes. In words: Antifungal activity against naftifine-sensitive Trichophyton mentagrophytes after 7 days by serial dilution method. Type of series: functional. A digest of the protocol: as §1
Series [5] has as its system Staphylococcus aureus. In words: Attenuation of methicillin-resistant Staphylococcus aureus Mu 50 virulence in BALB/c mouse systemic infection model assessed as decrease in bacterial survival in liver at 50 mg/kg, ip administered every 12 hrs for 108 hrs followed by bacterial challenge after first 12 hrs of compound dosing measured 5 days post infection. The format is functional. To be noted: Mu50. The method in brief:
(§2)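 Female BALB/c mice, 6-8 weeks old. Dosed ip every 12 h for 108 h. Challenged with 100 µL at 12 h: 1.6 × 10^8 CFU Mu50 or 4 × 10^7 CFU USA400 MW2. Sacrificed 5 days post-infection. Livers and kidneys homogenised in PBS/0.1% Triton X-100, serially plated on TSA, CFU counted; two-tailed Mann-Whitney.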

Series [6] deals with Staphylococcus aureus. Briefly: Attenuation of methicillin-resistant Staphylococcus aureus Mu 50 virulence in BALB/c mouse systemic infection model assessed as decrease in bacterial survival in liver at 200 mg/kg, ip administered every 12 hrs for 108 hrs followed by bacterial challenge after first 12 hrs of compound dosing measured 5 days post infection. The format is functional, Mu50. A digest of the protocol:
as §2

In series [7] the test system is Staphylococcus aureus. In words: Attenuation of methicillin-resistant Staphylococcus aureus USA400 MW2 virulence in BALB/c mouse systemic infection model assessed as decrease in bacterial burden in liver at 50 mg/kg, ip administered every 12 hrs for 108 hrs followed by bacterial challenge after first 12 hrs of compound dosing measured 5 days post infection. Type of series: functional. The method in brief:
as §2

In series [8] the test system is Staphylococcus aureus. In words: Attenuation of methicillin-resistant Staphylococcus aureus Mu 50 virulence in BALB/c mouse systemic infection model assessed as decrease in bacterial survival in kidney at 200 mg/kg, ip administered every 12 hrs for 108 hrs followed by bacterial challenge after first 12 hrs of compound dosing measured 5 days post infection. The format is functional, Mu50. A digest of the protocol:
as §2

Series [9] deals with Staphylococcus aureus. Briefly: Attenuation of methicillin-resistant Staphylococcus aureus USA400 MW2 virulence in BALB/c mouse systemic infection model assessed as decrease in bacterial burden in liver at 200 mg/kg, ip administered every 12 hrs for 108 hrs followed by bacterial challenge after first 12 hrs of compound dosing measured 5 days post infection. Type of series: functional. A digest of the protocol:
as §2

For series [10], the system named is Staphylococcus aureus. Briefly: Attenuation of methicillin-resistant Staphylococcus aureus Mu 50 virulence in BALB/c mouse systemic infection model assessed as decrease in bacterial survival in kidney at 50 mg/kg, ip administered every 12 hrs for 108 hrs followed by bacterial challenge after first 12 hrs of compound dosing measured 5 days post infection. The format is functional. Conditions: Mu50. The method in brief:
as §2

Series [11] deals with T2, 4,4'-diapophytoene synthase (Staphylococcus aureus, UniProt A9JQL9).
T2 sequence (A9JQL9 whole entry): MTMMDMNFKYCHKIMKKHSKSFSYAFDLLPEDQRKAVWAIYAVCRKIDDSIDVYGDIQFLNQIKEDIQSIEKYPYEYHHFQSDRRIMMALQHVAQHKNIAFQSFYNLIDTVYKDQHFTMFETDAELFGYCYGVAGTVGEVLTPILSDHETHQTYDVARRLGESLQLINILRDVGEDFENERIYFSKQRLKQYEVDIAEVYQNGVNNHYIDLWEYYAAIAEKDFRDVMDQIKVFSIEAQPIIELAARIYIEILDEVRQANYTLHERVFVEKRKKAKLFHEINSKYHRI
Briefly: Inhibition of Staphylococcus aureus ATCC 27659 full length His-tagged dehydrosqualene synthase expressed in Escherichia coli BL21 (DE3) cells assessed as reduction in staphyloxanthin pigment formation after 72 hrs by spectrophotometric analysis.

As for `CN(C/C=C/c1ccccc1[N+](=O)[O-])Cc1ccc2c(c1)CCCCC2`, the IC50 in series [1] was above 5000 nM.
For the compound `CN(C/C=C/c1ccc(Br)cc1)Cc1ccc2c(c1)CCCC2.Cl`, the half-inhibitory concentration (IC50) in series [1] worked out at 1.3 nM; in series [2], 450 nM. This compound also showed a solubility at 24 h in [3] of 2100 µg/mL.
With `CC(C)N(C/C=C/c1ccccc1)Cc1ccc2c(c1)CCCCC2`, in [1], the 50% inhibitory concentration (IC50) is above 10000 nM.
`CN(C/C=C/c1ccccc1)Cc1ccc2c(c1)CCCCC2`: the IC50 in series [1] came out at 202 nM.
For `C(/C=C/c1ccccc1)=C\COCc1ccc2c(c1)CCCCC2`, the IC50 in [1] was above 20000 nM.
With `c1ccc(CCCOCc2ccc3c(c2)CCCCC3)cc1`, the IC50 in [1] was above 20000 nM.
On the same count and under the same terms, the value for `C/C(=C\c1ccccc1)CN(C)Cc1ccc2c(c1)CCCCC2` was above 10000 nM; that for `Cc1cccc(/C=C/CN(C)Cc2ccc3c(c2)CCCCC3)c1` was 770 nM.
For the compound `CN(C/C=C/c1ccc(Br)cc1)Cc1ccc2c(c1)CCCCC2.Cl`, the IC50 in series [1] stood at 7.8 nM; in [2] it was 410 nM. In series [3], this compound had a solubility at 24 h of 570 µg/mL.
Turning to `C/C=C/CN(C)Cc1ccc2c(c1)CCCCC2`, in series [1], the IC50 is above 50000 nM.
For the compound `CN(C/C=C/C1CCCCC1)Cc1ccc2c(c1)CCCCC2`, the IC50 in [1] was above 10000 nM.
With `CC(=O)N1CCN(c2ccc(OCC3COC(Cn4ccnc4)(c4ccc(Cl)cc4Cl)O3)cc2)CC1` (stereo not given) [KETOCONAZOLE], the “MIC=<80” value turned out to be 0.5 µg/mL (≈ 0.941 µM) against Trichophyton rubrum, 0.0625 µg/mL (≈ 0.118 µM) against Trichophyton verrucosum, 2 µg/mL (≈ 3.76 µM) in the series with Nannizzia gypsea and 0.0625 µg/mL (≈ 0.118 µM) in series [4].
`C[C@@H](c1ncncc1F)[C@](O)(Cn1cncn1)c1ccc(F)cc1F` [VORICONAZOLE]: the “MIC=<80” value in the series on Trichophyton rubrum amounted to 0.03125 µg/mL (≈ 0.0895 µM); against Trichophyton verrucosum it was 0.03125 µg/mL (≈ 0.0895 µM); against Nannizzia gypsea, 0.25 µg/mL (≈ 0.716 µM); in series [4] it was 0.03125 µg/mL (≈ 0.0895 µM).
Regarding `CN(C/C=C/c1ccccc1)Cc1cccc2c1CCC2`, in series [1], the IC50 was above 2500 nM.
Turning to `CN(C/C=C/C=C/c1ccccc1)Cc1ccc2c(c1)CCCCC2`, the half-inhibitory concentration (IC50) in [1] was determined as 12.2 nM.
`CN(C/C=C/Cc1ccccc1)Cc1ccc2c(c1)CCCCC2`: in [1], the concentration for half-maximal inhibition (IC50) was above 10000 nM.
On the same count and under the same terms, then `C(=C\c1ccccc1)/CNCc1ccc2c(c1)CCCCC2`, with above 10000 nM; and `Cc1ccc(/C=C/CN(C)Cc2ccc3c(c2)CCCCC3)cc1`, with 31 nM.
The same measure, in the same setting: the value for `CN(C/C=C/c1ccccc1F)Cc1ccc2c(c1)CCCCC2` was 246 nM; that for `CN(CCCc1ccccc1)Cc1ccc2c(c1)CCCCC2` was above 10000 nM.
The same measure, in the same setting: then `CN(C/C=C/c1ccccc1)Cc1ccc2c(c1)CCC2`, with 808 nM.
As to `O=P([O-])([O-])C(CCCc1cccc(Oc2ccccc2)c1)S(=O)(=O)[O-].[K+].[K+].[K+]` (stereo not given), in the series on Staphylococcus aureus [5], the result was Active. Moreover, the Activity was determined as 2.84 log10CFU with Staphylococcus aureus [6], 0.3 log10CFU in the series on Staphylococcus aureus [8] and 1.59 log10CFU with Staphylococcus aureus [9]. Further, the result in the series with Staphylococcus aureus [7] and in the series on Staphylococcus aureus [10] was inactive. The half-inhibitory concentration (IC50) in [11] worked out at 83.4 nM.
Consider `CN(C/C=C/c1cccc([N+](=O)[O-])c1)Cc1ccc2c(c1)CCCCC2`, for which, in series [1], the concentration for half-maximal inhibition (IC50) is above 1000 nM.
On the same count and under the same terms, the value for `CN(C/C=C/c1ccc(C(F)(F)F)cc1)Cc1ccc2c(c1)CCCCC2` was 10 nM; that for `CN(C/C=C/c1ccc(F)cc1)Cc1ccc2c(c1)CCCCC2` was 39.4 nM.
Take `OC(Cn1cncn1)(Cn1cncn1)c1ccc(F)cc1F` [FLUCONAZOLE]: the “MIC=<80” value against Trichophyton rubrum worked out at 1 µg/mL (≈ 3.27 µM); in the series with Trichophyton verrucosum, 2 µg/mL (≈ 6.53 µM); in the series with Nannizzia gypsea it was 8 µg/mL (≈ 26.1 µM); in series [4] it was 2 µg/mL (≈ 6.53 µM).
Turning to `CN(C/C=C/c1ccc(Cl)cc1)Cc1ccc2c(c1)CCCCC2`, the half-inhibitory concentration (IC50) in series [1] turned out to be 8.8 nM.
For `CN(C/C=C/c1ccc([N+](=O)[O-])cc1)Cc1ccc2c(c1)CCCCC2`, the IC50 in series [1] is 12.4 nM.
Take `CN(CC#Cc1ccccc1)Cc1ccc2c(c1)CCCCC2`: in [1], the IC50 was above 1250 nM.
For the compound `CN(C/C=C/c1ccccc1)Cc1ccc2c(c1)CCCC2`, the 50% inhibitory concentration (IC50) in series [1] is 603 nM.
Turning to `CN(C/C=C/c1ccccc1)Cc1cccc2c1CCCCC2`, the IC50 in series [1] was above 10000 nM.
For the compound `COc1ccc(/C=C/CN(C)Cc2ccc3c(c2)CCCC3)cc1`, in series [1], the IC50 came out at 12.2 nM.
For `C(=C\c1ccccc1)/COCc1ccc2c(c1)CCCCC2`, in series [1], the half-maximal inhibitory concentration (IC50) was above 20000 nM.
Consider `CN(C/C=C/c1ccc(Cl)cc1)Cc1ccc2c(c1)CCCC2`, for which the IC50 in series [1] was 12.8 nM.
In the case of `CN(C/C=C/c1ccc(C(F)(F)F)cc1)Cc1ccc2c(c1)CCCC2.Cl`, the half-inhibitory concentration (IC50) was 1.9 nM in series [1] and 500 nM in [2]. This compound also yielded a solubility at 24 h in series [3] of 690 µg/mL.
In the case of `CN(C/C=C/c1ccc([N+](=O)[O-])cc1)Cc1ccc2c(c1)CCCC2`, the 50% inhibitory concentration (IC50) in [1] came out at 94.5 nM.
Turning to `CCN(C/C=C/c1ccccc1)Cc1ccc2c(c1)CCCCC2`, in series [1], the IC50 is above 1250 nM.
On to `CN(C/C=C/c1ccccc1)Cc1cccc2c1CCCC2`, for which, in series [1], the IC50 is above 1000 nM.
Same read-out and setting: then `CN(C/C=C/c1ccco1)Cc1ccc2c(c1)CCCCC2`, with above 2500 nM.
